Data: ChEMBL document CHEMBL5058577, “EUbOPEN Chemogenomics Library 2 (Multiplex)” (2022)

Tested on: HEK-293T
Test: Multiplex assay against HEK293T
Format: toxicity, cell-based
Conditions: human
Method in brief: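 Cells were classed with CellPathfinder machine-learning gating, first as Hoechst high-intensity objects or normal cells, then (normal cells) as healthy, pyknosed or fragmented nuclei, and finally (pyknosed cells) as mitotic or apoptotic. Staining of live cells at seeding used Hoechst33342, BioTracker Green Microtubule Cytoskeleton Dye, MitoTracker Red and Annexin V Alexa Fluor 680, with imaging on a CQ1 microscope at 37°C and 5% CO2 after compound addition. Tubulin, mitochondrial-mass and membrane-permeability phenotypes are per cents of healthy-nucleus cells.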

[1] = 12 h, 1 µM, compound concentration 1 uM, replicate 1
[2] = 12 h, 1 µM, compound concentration 1 uM, replicate 2
[3] = 12 h, 10 µM, compound concentration 10 uM, replicate 1
[4] = 12 h, 10 µM, compound concentration 10 uM, replicate 2
[5] = 24 h, 1 µM, compound concentration 1 uM, replicate 1
[6] = 24 h, 1 µM, compound concentration 1 uM, replicate 2
[7] = 24 h, 10 µM, compound concentration 10 uM, replicate 1
[8] = 24 h, 10 µM, compound concentration 10 uM, replicate 2
[9] = 48 h, 1 µM, compound concentration 1 uM, replicate 1
[10] = 48 h, 1 µM, compound concentration 1 uM, replicate 2
[11] = 48 h, 10 µM, compound concentration 10 uM, replicate 1
[12] = 48 h, 10 µM, compound concentration 10 uM, replicate 2

Compound: Cc1cc(O)c(-c2ccc([C@@H](C)CN(C)C)cc2)c2c1[nH]c(=O)c1sccc12
- Population Apoptotic (%) [1]: 63%
- Population Fragmented Nuclei (%) [1]: 14%
- Population Healthy Nuclei (%) [1]: 49%
- Population Hoechst High Intensity Objects (%) [1]: 27%
- Population Membrane Permeable-Phenotype (%) [1]: 0%
- Population Mitochondria Different-Phenotype (%) [1]: 90%
- Population Mitotic Cells (%) [1]: 36%
- Population Normal (%) [1]: 72%
- Population Pyknosed Nuclei (%) [1]: 36%
- Population Tubulin-Different-Phenotype (%) [1]: 78%
- Total Cell Count [1]: 209
- Population Apoptotic (%) [2]: 59%
- Population Fragmented Nuclei (%) [2]: 8%
- Population Healthy Nuclei (%) [2]: 66%
- Population Hoechst High Intensity Objects (%) [2]: 28%
- Population Membrane Permeable-Phenotype (%) [2]: 1%
- Population Mitochondria Different-Phenotype (%) [2]: 91%
- Population Mitotic Cells (%) [2]: 40%
- Population Normal (%) [2]: 71%
- Population Pyknosed Nuclei (%) [2]: 25%
- Population Tubulin-Different-Phenotype (%) [2]: 74%
- Total Cell Count [2]: 207
- Population Apoptotic (%) [3]: 53%
- Population Fragmented Nuclei (%) [3]: 6%
- Population Healthy Nuclei (%) [3]: 44%
- Population Hoechst High Intensity Objects (%) [3]: 41%
- Population Membrane Permeable-Phenotype (%) [3]: 0%
- Population Mitochondria Different-Phenotype (%) [3]: 100%
- Population Mitotic Cells (%) [3]: 46%
- Population Normal (%) [3]: 58%
- Population Pyknosed Nuclei (%) [3]: 48%
- Population Tubulin-Different-Phenotype (%) [3]: 60%
- Total Cell Count [3]: 268
- Population Apoptotic (%) [4]: 70%
- Population Fragmented Nuclei (%) [4]: 7%
- Population Healthy Nuclei (%) [4]: 60%
- Population Hoechst High Intensity Objects (%) [4]: 28%
- Population Mitochondria Different-Phenotype (%) [4]: 94%
- Population Mitotic Cells (%) [4]: 29%
- Population Normal (%) [4]: 71%
- Population Pyknosed Nuclei (%) [4]: 31%
- Population Tubulin-Different-Phenotype (%) [4]: 72%
- Total Cell Count [4]: 195
- Population Apoptotic (%) [5]: 65%
- Population Fragmented Nuclei (%) [5]: 9%
- Population Healthy Nuclei (%) [5]: 60%
- Population Hoechst High Intensity Objects (%) [5]: 21%
- Population Membrane Permeable-Phenotype (%) [5]: 0%
- Population Mitochondria Different-Phenotype (%) [5]: 89%
- Population Mitotic Cells (%) [5]: 34%
- Population Normal (%) [5]: 78%
- Population Pyknosed Nuclei (%) [5]: 30%
- Population Tubulin-Different-Phenotype (%) [5]: 67%
- Total Cell Count [5]: 230
- Population Apoptotic (%) [6]: 68%
- Population Healthy Nuclei (%) [6]: 70%
- Population Mitochondria Different-Phenotype (%) [6]: 93%
- Population Mitotic Cells (%) [6]: 31%
- Population Pyknosed Nuclei (%) [6]: 19%
- Population Tubulin-Different-Phenotype (%) [6]: 74%
- Total Cell Count [6]: 205
- Population Apoptotic (%) [7]: 73%
- Population Fragmented Nuclei (%) [7]: 8%
- Population Healthy Nuclei (%) [7]: 67%
- Population Hoechst High Intensity Objects (%) [7]: 36%
- Population Membrane Permeable-Phenotype (%) [7]: 1%
- Population Mitochondria Different-Phenotype (%) [7]: 92%
- Population Mitotic Cells (%) [7]: 26%
- Population Normal (%) [7]: 63%
- Population Pyknosed Nuclei (%) [7]: 24%
- Population Tubulin-Different-Phenotype (%) [7]: 70%
- Total Cell Count [7]: 290
- Population Apoptotic (%) [8]: 85%
- Population Fragmented Nuclei (%) [8]: 7%
- Population Healthy Nuclei (%) [8]: 69%
- Population Hoechst High Intensity Objects (%) [8]: 25%
- Population Membrane Permeable-Phenotype (%) [8]: 0%
- Population Mitochondria Different-Phenotype (%) [8]: 93%
- Population Mitotic Cells (%) [8]: 14%
- Population Normal (%) [8]: 74%
- Population Pyknosed Nuclei (%) [8]: 23%
- Population Tubulin-Different-Phenotype (%) [8]: 80%
- Total Cell Count [8]: 203
- Population Apoptotic (%) [9]: 86%
- Population Fragmented Nuclei (%) [9]: 13%
- Population Healthy Nuclei (%) [9]: 65%
- Population Hoechst High Intensity Objects (%) [9]: 24%
- Population Membrane Permeable-Phenotype (%) [9]: 0%
- Population Mitochondria Different-Phenotype (%) [9]: 90%
- Population Mitotic Cells (%) [9]: 13%
- Population Normal (%) [9]: 75%
- Population Pyknosed Nuclei (%) [9]: 20%
- Population Tubulin-Different-Phenotype (%) [9]: 76%
- Total Cell Count [9]: 249
- Population Apoptotic (%) [10]: 69%
- Population Fragmented Nuclei (%) [10]: 16%
- Population Healthy Nuclei (%) [10]: 67%
- Population Hoechst High Intensity Objects (%) [10]: 25%
- Population Mitochondria Different-Phenotype (%) [10]: 96%
- Population Mitotic Cells (%) [10]: 30%
- Population Normal (%) [10]: 74%
- Population Pyknosed Nuclei (%) [10]: 16%
- Population Tubulin-Different-Phenotype (%) [10]: 70%
- Total Cell Count [10]: 212
- Population Apoptotic (%) [11]: 86%
- Population Fragmented Nuclei (%) [11]: 15%
- Population Healthy Nuclei (%) [11]: 64%
- Population Hoechst High Intensity Objects (%) [11]: 40%
- Population Membrane Permeable-Phenotype (%) [11]: 1%
- Population Mitochondria Different-Phenotype (%) [11]: 92%
- Population Mitotic Cells (%) [11]: 13%
- Population Normal (%) [11]: 59%
- Population Pyknosed Nuclei (%) [11]: 20%
- Population Tubulin-Different-Phenotype (%) [11]: 54%
- Total Cell Count [11]: 298
- Population Apoptotic (%) [12]: 87%
- Population Fragmented Nuclei (%) [12]: 13%
- Population Healthy Nuclei (%) [12]: 58%
- Population Hoechst High Intensity Objects (%) [12]: 34%
- Population Membrane Permeable-Phenotype (%) [12]: 0%
- Population Mitochondria Different-Phenotype (%) [12]: 100%
- Population Mitotic Cells (%) [12]: 12%
- Population Normal (%) [12]: 65%
- Population Pyknosed Nuclei (%) [12]: 28%
- Population Tubulin-Different-Phenotype (%) [12]: 73%
- Total Cell Count [12]: 223
